Where two headings read alike, the source gives them in different places.
Legend:
[1] = Part I single ascending-dose pharmacokinetics; assay type: in vivo, human; conditions: for t max / AUCt / AUC∞ / C max / CL/F_obs / V z/F_obs / t ½ / λz: part I, fasted; for t max: mean (range) per footnote; for AUCt / AUC∞ / C max / CL/F_obs / V z/F_obs / t ½ / λz: mean ± SD
[2] = Part II urinary recovery of ZYAN1; assay type: in vivo, human; conditions: urine
In short: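 Urine collected pre-dose and over 0–12, 12–24, 24–36 and 36–48 h: after the single dose (10–300 mg, part I) or after each alternate-day dose on Days 1, 3 and 5 (part II). Total volume recorded; 5 mL aliquots stored at –80 ± 10 °C. Acetonitrile precipitation and LC-MS/MS with analog internal standard, urine calibration 2–5000 ng/mL, LLOQ 2 ng/mL. Amount and percentage of dose recovered calculated.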

[3] = system: serum erythropoietin (EPO), hemoglobin, hematocrit, reticulocyte count; assay: Part I pharmacodynamics; assay type: in vivo, human; conditions: for mean serum EPO C max: placebo 9.6 mIU/L
In short: (§1)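 Serum EPO, hemoglobin, hematocrit and reticulocyte count were measured in blood taken before and after oral dosing. Regimens: part I single fasted doses 10–300 mg vs placebo; part II 100–300 mg on Days 1, 3, 5 vs placebo; part III single 150 mg, fasted vs fed, men and women. EPO expressed baseline-corrected. Post-dose vs baseline compared by paired two-sided t test, α = 0.05.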

[4] = system: serum erythropoietin (EPO), hemoglobin, hematocrit, reticulocyte count; assay: Part II pharmacodynamics; assay type: in vivo, human; conditions: for serum EPO C max: placebo 11.0 mIU/L
In short: as §1

[5] = system: serum erythropoietin (EPO), hemoglobin, hematocrit, reticulocyte count; assay: Part III pharmacodynamics; assay type: in vivo, human; conditions: single 150 mg
In short: as §1

[6] = Part I safety assessment; assay type: in vivo, human
In short: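 Safety monitored under ICH-GCP in each part (single 10–300 mg; alternate-day 100–300 mg; 150 mg fasted/fed crossover). Assessments: adverse events coded with MedDRA version 18.0, clinical examinations, frequent vital signs, 12-lead ECGs, clinical laboratory tests, and continuous ECG for 24 h post-dose in parts I and II. Post-dose vs baseline compared by paired two-sided t test, α = 0.05.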

[7] = system: hemoglobin levels; conditions: cited from earlier work
[8] = after oral dosing across the species tested; cited from earlier work
[9] = system: cytochrome P450 (CYP); conditions: cited from earlier work
[10] = rats, oral route; cited from earlier work
[11] = beagle dogs, oral route; cited from earlier work
[12] = rats, 1-month toxicity study; cited from earlier work
[13] = dogs, cited from earlier work
[14] = cited from earlier work

O=C(O)CNC(=O)c1c(O)c2ccccc2n(OCC2CC2)c1=O [ZYAN1]
dose proportionality of C max and AUC ([1]; 30-fold single dose range, slight deviation at higher doses): almost dose-proportional increase
V d, range ([1]; across single doses 10-300 mg): 28 to 47 L
apparent oral CL, range ([1]; across single doses 10-300 mg): 2 to 2.9 L/h
t max ([1]; single oral dose 10 mg): 2.50 (1.50–3.00) h
AUCt ([1]; single oral dose 10 mg): 3597.269 ± 549.116 ng·h/mL
AUC∞ ([1]; single oral dose 10 mg): 3659.531 ± 551.508 ng·h/mL
C max ([1]; single oral dose 10 mg): 566.467 ± 163.031 ng/mL
CL/F_obs ([1]; single oral dose 10 mg): 2784.592 ± 417.679 mL/h
V z/F_obs ([1]; single oral dose 10 mg): 27,683.707 ± 4805.113 mL
t ½ ([1]; single oral dose 10 mg): 6.976 ± 1.390 h
λz ([1]; single oral dose 10 mg): 0.102 ± 0.019 h⁻¹
t max ([1]; single oral dose 25 mg): 1.25 (1.00–2.50) h
AUCt ([1]; single oral dose 25 mg): 9177.789 ± 2359.163 ng·h/mL
AUC∞ ([1]; single oral dose 25 mg): 9269.839 ± 2396.986 ng·h/mL
C max ([1]; single oral dose 25 mg): 1634.500 ± 299.429 ng/mL
CL/F_obs ([1]; single oral dose 25 mg): 2870.759 ± 817.646 mL/h
V z/F_obs ([1]; single oral dose 25 mg): 27,950.696 ± 5329.29 mL
t ½ ([1]; single oral dose 25 mg): 6.917 ± 0.923 h
λz ([1]; single oral dose 25 mg): 0.102 ± 0.016 h⁻¹
t max ([1]; single oral dose 50 mg): 2.25 (1.00–5.00) h
AUCt ([1]; single oral dose 50 mg): 24,518.328 ± 5125.235 h·ng/mL
AUC∞ ([1]; single oral dose 50 mg): 24,847.379 ± 5242.290 h·ng/mL
C max ([1]; single oral dose 50 mg): 2959.333 ± 686.898 ng/mL
CL/F_obs ([1]; single oral dose 50 mg): 2084.748 ± 417.943 mL/h
V z/F_obs ([1]; single oral dose 50 mg): 30,578.971 ± 10,323.282 mL
t ½ ([1]; single oral dose 50 mg): 10.434 ± 3.857 h
λz ([1]; single oral dose 50 mg): 0.074 ± 0.024 h⁻¹
t max ([1]; single oral dose 100 mg): 2.25 (1.00–5.00) h
AUCt ([1]; single oral dose 100 mg): 46,844.762 ± 13,259.837 h·ng/mL
AUC∞ ([1]; single oral dose 100 mg): 47,320.651 ± 13,358.696 h·ng/mL
C max ([1]; single oral dose 100 mg): 6745.000 ± 1958.132 ng/mL
CL/F_obs ([1]; single oral dose 100 mg): 2271.507 ± 686.413 mL/h
V z/F_obs ([1]; single oral dose 100 mg): 33,572.508 ± 10,971.959 mL
t ½ ([1]; single oral dose 100 mg): 10.685 ± 3.249 h
λz ([1]; single oral dose 100 mg): 0.071 ± 0.023 h⁻¹
t max ([1]; single oral dose 150 mg): 3.00 (2.50–5.00) h
AUCt ([1]; single oral dose 150 mg): 54,401.071 ± 12,592.181 h·ng/mL
AUC∞ ([1]; single oral dose 150 mg): 54,672.481 ± 12,686.075 h·ng/mL
C max ([1]; single oral dose 150 mg): 8119.333 ± 1269.627 ng/mL
CL/F_obs ([1]; single oral dose 150 mg): 2891.042 ± 782.208 mL/h
V z/F_obs ([1]; single oral dose 150 mg): 46,536.434 ± 9434.457 mL
t ½ ([1]; single oral dose 150 mg): 11.357 ± 1.616 h
λz ([1]; single oral dose 150 mg): 0.062 ± 0.008 h⁻¹
t max ([1]; single oral dose 200 mg): 2.25 (1.50–5.00) h
AUCt ([1]; single oral dose 200 mg): 76,515.016 ± 6992.709 h·ng/mL
AUC∞ ([1]; single oral dose 200 mg): 76,728.333 ± 7061.227 h·ng/mL
C max ([1]; single oral dose 200 mg): 12,080.667 ± 3430.123 ng/mL
CL/F_obs ([1]; single oral dose 200 mg): 2625.566 ± 248.239 mL/h
V z/F_obs ([1]; single oral dose 200 mg): 36,035.031 ± 6400.263 mL
t ½ ([1]; single oral dose 200 mg): 9.502 ± 1.270 h
λz ([1]; single oral dose 200 mg): 0.074 ± 0.01 h⁻¹
t max ([1]; single oral dose 300 mg): 2.00 (1.00–5.00) h
AUCt ([1]; single oral dose 300 mg): 115,898.815 ± 45,549.563 h·ng/mL
AUC∞ ([1]; single oral dose 300 mg): 116,226.587 ± 45,834.174 h·ng/mL
C max ([1]; single oral dose 300 mg): 17,858.333 ± 2899.189 ng/mL
CL/F_obs ([1]; single oral dose 300 mg): 2835.924 ± 799.195 mL/h
V z/F_obs ([1]; single oral dose 300 mg): 38,836.681 ± 12,903.706 mL
t ½ ([1]; single oral dose 300 mg): 9.484 ± 1.325 h
λz ([1]; single oral dose 300 mg): 0.074 ± 0.011 h⁻¹
t ½, range ([1]; single doses 10-300 mg): 6.9 to 11.3 h
median time to C max (t max) ([1]; single doses 10-300 mg (30-fold range)): approximately 2.5 h
Amount recovered [mean ± SD] ([2]; 100 mg, Day 1): 50.13 ± 14.99 mg
Percentage recovered [mean ± SD] ([2]; 100 mg, Day 1): 50.132 ± 14.998%
Amount recovered [mean ± SD] ([2]; 100 mg, Day 3): 41.00 ± 11.07 mg
Percentage recovered [mean ± SD] ([2]; 100 mg, Day 3): 41.001 ± 11.071%
Amount recovered [mean ± SD] ([2]; 100 mg, Day 5): 50.14 ± 12.16 mg
Percentage recovered [mean ± SD] ([2]; 100 mg, Day 5): 50.137 ± 12.160%
Amount recovered [mean ± SD] ([2]; 150 mg, Day 1): 52.77 ± 6.85 mg
Percentage recovered [mean ± SD] ([2]; 150 mg, Day 1): 35.178 ± 4.566%
Amount recovered [mean ± SD] ([2]; 150 mg, Day 3): 54.64 ± 13.35 mg
Percentage recovered [mean ± SD] ([2]; 150 mg, Day 3): 36.427 ± 8.900%
Amount recovered [mean ± SD] ([2]; 150 mg, Day 5): 44.23 ± 8.18 mg
Percentage recovered [mean ± SD] ([2]; 150 mg, Day 5): 29.488 ± 5.453%
Amount recovered [mean ± SD] ([2]; 200 mg, Day 1): 64.95 ± 25.50 mg
Percentage recovered [mean ± SD] ([2]; 200 mg, Day 1): 32.474 ± 12.749%
Amount recovered [mean ± SD] ([2]; 200 mg, Day 3): 66.09 ± 8.74 mg
Percentage recovered [mean ± SD] ([2]; 200 mg, Day 3): 33.044 ± 4.371%
Amount recovered [mean ± SD] ([2]; 200 mg, Day 5): 75.76 ± 12.76 mg
Percentage recovered [mean ± SD] ([2]; 200 mg, Day 5): 37.880 ± 6.381%
Amount recovered [mean ± SD] ([2]; 300 mg, Day 1): 82.97 ± 35.69 mg
Percentage recovered [mean ± SD] ([2]; 300 mg, Day 1): 27.656 ± 11.899%
Amount recovered [mean ± SD] ([2]; 300 mg, Day 3): 92.22 ± 41.92 mg
Percentage recovered [mean ± SD] ([2]; 300 mg, Day 3): 30.741 ± 13.972%
Amount recovered [mean ± SD] ([2]; 300 mg, Day 5): 99.15 ± 34.40 mg
Percentage recovered [mean ± SD] ([2]; 300 mg, Day 5): 33.050 ± 11.466%
EPO response vs placebo ([3]; doses up to 150 mg): not markedly different from placebo
mean serum EPO C max ([3]; single dose 10 mg): 6.6 mIU/L
mean serum EPO C max ([3]; single dose 300 mg): 79.9 mIU/L
initiation of EPO rise after ZYAN1 administration ([3]; single dose, as early as): 6 h
hemoglobin increase observed in most of the subjects ([3]; single dose, more consistent from 100 mg and above): > 0.5 gm%
lag in time to EPO C max from pharmacokinetic t max ([4]; multiple dosing, similar to single dosing): 6 to 8 h
serum EPO C max ([4]; part II, 100 mg on Days 1, 3, 5): 14.4 mIU/L
serum EPO C max ([4]; part II, 300 mg on Days 1, 3, 5): 60.5 mIU/L
hemoglobin increase on any timepoint, seen in more subjects than placebo ([4]; part II, higher threshold): > 1.0 gm%
mean serum EPO concentrations, fasted vs fed [5]: no apparent difference
mean serum EPO concentrations, male vs female subjects ([5]; fasted or fed): no apparent difference
Adverse events (Test) ([6]; SAD 25 mg panel): Rhinorrhea, right lower wisdom tooth pain, sore throat
Adverse events (Test) ([6]; SAD 50 mg panel): Dizziness, headache, chest pain, Diarrhea, upper respiratory tract infection
Adverse events (Test) ([6]; SAD 100 mg panel): Dizziness, headache, lethargy, nausea, throat irritation, increase in AST, hyperkalemia
Adverse events (Test) ([6]; SAD 200 mg panel): Back pain
drug-related serious adverse events ([6]; all study parts): No drug-related serious adverse events were reported
severity of AEs possibly related to study treatment ([6]; part I): grade 1
subjects with AEs possibly related to study treatment ([6]; part I, nine AEs in six subjects, placebo 21%): 14%
tolerability ([6]; single and multiple oral ascending doses): well-tolerated
effective dose for inducing hematopoiesis ([7]; alternate dosing pattern for a week): 15 mg/kg
erythropoiesis / hemoglobin levels ([7]; repeated dose model, nephrectomized rats and mice): robust increase in erythropoiesis, resulting in normalization of hemoglobin levels
oral absorption and bioavailability [8]: well-absorbed and highly bioavailable
potential for cytochrome P450 (CYP)-mediated drug–drug interactions [9]: minimal potential
tolerated dose, single-dose study [10]: up to 800 mg/kg
tolerated dose, single-dose study [11]: up to 75 mg/kg
maximum tolerated dose (MTD) [12]: 60 mg/kg
maximum tolerated dose (MTD) ([13]; 1-month toxicity study): 15 mg/kg
no observed adverse effect level (NOAEL) ([13]; 28-day toxicity study): 5 mg/kg
effect of acute and chronic kidney failure models on pharmacokinetics ([14]; rats vs normal control rats): did not alter the pharmacokinetics
increase in the exposure after complete removal of both kidneys ([14]; rats): 2 fold

Reference: publication PMC5766731 (Clinical Pharmacokinetics, 2017)
